The target of assay [1] is T1, Tyrosine-protein phosphatase non-receptor type 1 (Homo sapiens, UniProt P18031).
T1 sequence (P18031 whole entry): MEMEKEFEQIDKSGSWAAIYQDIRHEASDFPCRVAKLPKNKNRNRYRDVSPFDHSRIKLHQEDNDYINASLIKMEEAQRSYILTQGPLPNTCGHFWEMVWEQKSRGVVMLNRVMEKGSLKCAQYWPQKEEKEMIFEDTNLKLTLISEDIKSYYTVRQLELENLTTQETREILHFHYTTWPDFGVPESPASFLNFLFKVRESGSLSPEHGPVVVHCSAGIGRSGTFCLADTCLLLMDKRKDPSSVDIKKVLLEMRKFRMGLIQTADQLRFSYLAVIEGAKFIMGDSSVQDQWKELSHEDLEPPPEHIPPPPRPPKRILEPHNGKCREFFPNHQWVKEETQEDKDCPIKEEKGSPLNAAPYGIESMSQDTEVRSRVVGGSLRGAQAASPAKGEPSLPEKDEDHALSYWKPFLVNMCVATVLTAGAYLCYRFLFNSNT
Nature of the assay: Inhibition of human recombinant PTP1B catalytic domain. Summed up: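 Recombinant human PTP1B catalytic domain, 30 nM, with 2 mM pNPP substrate in 50 mM MOPS pH 6.5 at 30 °C. pNP release read continuously at 405 nm for 2 min. Initial rate comes from the early linear part of the curve. Inhibitors diluted around the estimated IC50. IC50 from nonlinear fit of % inhibition vs [I] with a Hill coefficient term.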

The target in assay [2] is T2, Tyrosine-protein phosphatase non-receptor type 1 (Homo sapiens) (UniProt P18031).
T2 sequence (whole entry): T1 sequence (P18031 whole entry)
Nature of the assay: Inhibition of human recombinant PTP1B catalytic domain at 20 ug/mL. Summed up: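 Human PTP1B catalytic domain (recombinant) hydrolysing 2 mM pNPP in 50 mM MOPS pH 6.5 at 30 °C. pNP formation followed at 405 nm for 2 min. Initial rate taken from the early linear region. Compounds tested at 20 µg/mL. Result given as percent inhibition.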

The IC50 is the concentration needed to halve the response being measured. The term inhibition denotes the share of the control response that was lost under treatment. For the compound `COc1ccc(OC)c([C@@H]2O[C@H](Cn3cc(COC(=O)c4cccc(C(=O)OCc5cn(C[C@H]6O[C@@H](c7cc(OC)ccc7OC)[C@H](OC(=O)c7ccccc7)[C@@H](OC(=O)c7ccccc7)[C@H]6OC(=O)c6ccccc6)nn5)c4)nn3)[C@H](OC(=O)c3ccccc3)[C@H](OC(=O)c3ccccc3)[C@H]2OC(=O)c2ccccc2)c1`, the IC50 in assay [1] came out at 0.88 µM. The inhibition in assay [2] stood at 98.5%.

Turning to `COc1cc([C@@H]2O[C@H](CN3C=C(COC(=O)c4cccc(C(=O)OCC5=CN(C[C@H]6O[C@@H](c7cc(OC)c8ccccc8c7OC)[C@H](OC(C)=O)[C@@H](OC(C)=O)[C@@H]6OC(C)=O)NN5)c4)NN3)[C@@H](OC(C)=O)[C@H](OC(C)=O)[C@H]2OC(C)=O)c(OC)c2ccccc12`, the inhibition in assay [2] is 12.5%.

Consider `CC(=O)O[C@@H]1[C@@H](OC(C)=O)[C@H](C2=CC(=O)c3ccccc3C2=O)O[C@H](Cn2cc(COC(=O)c3cccc(C(=O)OCc4cn(C[C@H]5O[C@@H](C6=CC(=O)c7ccccc7C6=O)[C@H](OC(C)=O)[C@@H](OC(C)=O)[C@@H]5OC(C)=O)nn4)c3)nn2)[C@H]1OC(C)=O`, for which, in assay [2], the inhibition amounted to 8.5%.

On to `CC(=O)OC[C@H]1O[C@@H](C2=CC(=O)C=CC2=O)[C@H](OC(C)=O)[C@@H](OC(C)=O)[C@@H]1OC(C)=O`, for which the concentration for half-maximal inhibition (IC50) in assay [1] stood at 4.85 µM.

Turning to `COc1ccc(OC)c([C@@H]2O[C@H](Cn3cc(COC(=O)c4cccc(C(=O)OCc5cn(C[C@H]6O[C@@H](c7cc(OC)ccc7OC)[C@H](OC(=O)c7ccccc7)[C@@H](OC(=O)c7ccccc7)[C@@H]6OC(=O)c6ccccc6)nn5)c4)nn3)[C@@H](OC(=O)c3ccccc3)[C@H](OC(=O)c3ccccc3)[C@H]2OC(=O)c2ccccc2)c1`, in assay [1], the IC50 worked out at 0.87 µM. Also, in assay [2], the inhibition was 97.8%.

As for `O=C1C=CC(=O)C([C@@H]2O[C@H](Cn3cc(COC(=O)c4cccc(C(=O)OCc5cn(C[C@H]6O[C@@H](C7=CC(=O)C=CC7=O)[C@H](OC(=O)c7ccccc7)[C@@H](OC(=O)c7ccccc7)[C@@H]6OC(=O)c6ccccc6)nn5)c4)nn3)[C@@H](OC(=O)c3ccccc3)[C@H](OC(=O)c3ccccc3)[C@H]2OC(=O)c2ccccc2)=C1`, the IC50 in assay [1] was determined as 0.62 µM. Moreover, in assay [2], the inhibition amounted to 95.8%.

Regarding `O=C1C=CC(=O)C([C@@H]2O[C@H](Cn3cc(COC(=O)c4cccc(C(=O)OCc5cn(C[C@H]6O[C@@H](C7=CC(=O)C=CC7=O)[C@H](OC(=O)c7ccccc7)[C@@H](OC(=O)c7ccccc7)[C@H]6OC(=O)c6ccccc6)nn5)c4)nn3)[C@H](OC(=O)c3ccccc3)[C@H](OC(=O)c3ccccc3)[C@H]2OC(=O)c2ccccc2)=C1`, the IC50 in assay [1] worked out at 0.72 µM. For the same compound, the inhibition in assay [2] was found to be 95.5%.

With `CC(=O)O[C@H]1[C@@H](OC(C)=O)[C@@H](Cn2cc(COC(=O)c3cccc(C(=O)OCc4cn(C[C@H]5O[C@@H](C6=CC(=O)c7ccccc7C6=O)[C@H](OC(C)=O)[C@@H](OC(C)=O)[C@H]5OC(C)=O)nn4)c3)nn2)O[C@@H](C2=CC(=O)c3ccccc3C2=O)[C@@H]1OC(C)=O`, the inhibition in assay [2] was 0.8%.

Consider `COc1cc([C@@H]2O[C@H](CN3C=C(COC(=O)c4cccc(C(=O)OCC5=CN(C[C@H]6O[C@@H](c7cc(OC)c8ccccc8c7OC)[C@H](OC(C)=O)[C@@H](OC(C)=O)[C@H]6OC(C)=O)NN5)c4)NN3)[C@H](OC(C)=O)[C@H](OC(C)=O)[C@H]2OC(C)=O)c(OC)c2ccccc12`, for which the inhibition in assay [2] is 7.5%.

The values above are taken from ChEMBL document CHEMBL1142536, “Synthesis of triazole-linked beta-C-glycosyl dimers as inhibitors of PTP1B” (Bioorg Med Chem, 2008).
